This is a sample that favours compounds with a hit; in the whole collection about 1.8% have one here.
Thrombin inh – blocks human thrombin protease activity; alpha-thrombin, Boc-VPR-AMC fluorogenic substrate cleavage; inhibition, % at 5 µM; 0.26% of 220,000 active;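 active means inhibition at or above 40%; inactive means inhibition below 40%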
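Test system: human alpha-thrombin; medium: pH 7.5 Tris-saline with Tween 20; times: reaction at room temperature; signal: AMC fluorescence at 355 nm excitation and 460 nm emission; also added: Boc-VPR-AMC substrate, 15 µM final; dosing: one concentration per compound, 5 µM, with 0.2% DMSO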
Wee1 stabilizer – inhibitors of human Wee1 degradation; reporter increase, % at 5 µM; HeLa Luc-Wee1K328M stability, luciferase luminescence; 100% = proteasome inhibitor MG132 effect; P30291; 1.2% of 220,000 active;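 active means activation above the mean of all tested compounds plus 3 SD, set per screening run, cut at about 8.8% in these data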;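 further: cells exposed to compound for 20 h before luminescence read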
FXIIa inh – inhibitors of human coagulation factor XIIa; P00748; purified FXIIa, Boc-QGR-AMC fluorogenic substrate, 2 h; inhibition, % at 5 µM; 0.3% of 220,000 active; in the data active means inhibition above about 40%
Target sequence (P00748 20-372 limits assumed): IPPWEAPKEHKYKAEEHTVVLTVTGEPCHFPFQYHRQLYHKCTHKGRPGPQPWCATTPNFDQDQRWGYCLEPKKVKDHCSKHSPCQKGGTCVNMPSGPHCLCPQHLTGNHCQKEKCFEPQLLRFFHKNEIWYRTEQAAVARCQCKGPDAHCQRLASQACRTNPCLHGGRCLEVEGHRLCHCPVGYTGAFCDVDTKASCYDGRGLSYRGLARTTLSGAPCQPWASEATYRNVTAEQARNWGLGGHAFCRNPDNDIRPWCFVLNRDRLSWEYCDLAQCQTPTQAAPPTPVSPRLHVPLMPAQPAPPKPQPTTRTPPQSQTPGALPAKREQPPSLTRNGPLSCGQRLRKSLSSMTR
Target sequence (P00748 373-615 limits assumed): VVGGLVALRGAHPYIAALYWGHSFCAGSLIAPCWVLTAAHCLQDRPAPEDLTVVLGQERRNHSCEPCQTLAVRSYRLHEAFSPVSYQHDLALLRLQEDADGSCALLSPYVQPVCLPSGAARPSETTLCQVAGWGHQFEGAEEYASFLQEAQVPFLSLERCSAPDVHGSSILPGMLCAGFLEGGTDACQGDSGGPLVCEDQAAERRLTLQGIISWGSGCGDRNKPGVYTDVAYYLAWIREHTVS
Platelet DG rel – modulates dense granule release in human platelets | AID 1663 | inhibition, %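 (compounds screened at 7.5 µM in platelet-rich plasma)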 | 0.22% of 300,000 active | human platelet-rich plasma, SFLLRN dense granule ATP release, luminescence;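 active means mean replicate score, as percent of positive control, at or above 50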
KLK5 inh – blocks human kallikrein 5 protease activity; inhibition, % at 5 µM; AID 873; recombinant hK5, fluorogenic AMC substrate cleavage; 0.59% of 210,000 active;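 active means inhibition of 40% or more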
FXIa inh – factor XIa (human) inhibition | purified FXIa, Boc-Glu-Ala-Arg-AMC fluorogenic substrate | inhibition, % at 5 µM | 0.14% of 220,000 active | AID 798;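 active means inhibition of at least 40%; inactive means inhibition below 40%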;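 further: fluorescence of freed AMC excited at 355 nm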
Wee1 stab conf – human Wee1 degradation inhibition, confirmation; HeLa Luc-Wee1K328M degradation, luminescence; vehicle 0%, proteasome-blocked wells 100%; shares compounds with Wee1 stabilizer; activation, % at 5 µM; 4% of 1,100 active; in the data active means activation above about 8.9%
Of the large screens only hits and unclear results are named; the others gave an inactive call (follow-up assays come after a bar, where shown).

NS(=O)(=O)c1ccc(CNC(=O)c2cc(-c3cccs3)nc3ccccc23)cc1	none
CCCc1nnc(SCC(=O)Nc2nc(C)cs2)n1CCOC	none (no result: Thrombin inh, Wee1 stabilizer, FXIIa inh, KLK5 inh, FXIa inh)
CNC(=S)NCc1ccc2[nH]c3c(c2c1)CCCC3	Wee1 stabilizer 11 | Wee1 stab conf inactive
S=c1[nH]c(-c2ccc(Br)cc2)cn1CCc1ccccc1	none
O=[N+]([O-])c1cc(/C=N/N2CCN(Cc3ccccc3)CC2)ccc1Cl	Wee1 stabilizer 15 | Wee1 stab conf inactive
COCCN(C(=O)COC(=O)c1ccccc1Oc1ccccc1)c1c(N)n(Cc2ccccc2)c(=O)[nH]c1=O	none (no result: Thrombin inh, Wee1 stabilizer, FXIIa inh, KLK5 inh, FXIa inh)
COc1cccc(-c2nnc(-c3ccco3)o2)c1	Wee1 stabilizer 11 | Wee1 stab conf inactive
CC1(C)Oc2ccc(NC(=O)c3ccco3)cc2O1	Wee1 stabilizer 12.9 | Wee1 stab conf inactive
CCOCC(=O)Nc1nc(C)cc(C)n1	Wee1 stabilizer 11 | Wee1 stab conf inactive
COCC(=O)Nc1c(C(=O)Nc2ccc3c(c2)OCCO3)oc2ccccc12	Wee1 stabilizer 12 | Wee1 stab conf inactive
CC1C/C(=N\NC(=O)c2ccc(NS(=O)(=O)c3ccc(Br)cc3)cc2)CC(C)(C)C1 (stereo not drawn)	none
COc1ccccc1CCNC(=O)C(=O)NCC1OCCN1S(=O)(=O)c1ccc([N+](=O)[O-])cc1 (stereo not drawn)	none (no result: Thrombin inh, Wee1 stabilizer, FXIIa inh, KLK5 inh, FXIa inh)
COc1ccc(-n2c(=S)[nH]c3cc(C(=O)NCCCN4CCOCC4)ccc3c2=O)cc1OC	none (no result: Thrombin inh, Wee1 stabilizer, FXIIa inh, KLK5 inh, FXIa inh)
NC(=O)c1sc2nc(-c3cccnc3)ccc2c1N	none
Cc1cccc(C(=O)NNC2=CC(=O)CC(C)(C)C2)c1O	none
O=C(COc1ccccc1Br)Nc1ccc2c(c1)OCCCO2	none (no result: Thrombin inh, Wee1 stabilizer, FXIIa inh, KLK5 inh, FXIa inh)
Cc1cccc2c(CC(=O)Nc3ccccc3)noc12	Wee1 stabilizer 13 | Wee1 stab conf inactive
COc1ccc(-c2nc(N)n(C(=O)c3ccco3)n2)cc1	none
O=C1NC(=Nc2ccc(F)cc2)SC1Cc1ccc(F)cc1 (stereo not drawn)	none
O=C(CC1N=C(Cc2ccccc2)NNC1=O)N/N=C/c1ccc([N+](=O)[O-])cc1 (stereo not drawn)	none
CCOC(=O)C1(Cc2cccc(F)c2)CCN(CC2CC2)CC1	none
BrC(/C=N/N1CCN(Cc2ccccc2)CC1)=C/c1ccccc1	Wee1 stabilizer 23 | Wee1 stab conf inactive
O=C(CCc1nc2ccccc2c(=O)[nH]1)Nc1ccc(N2CCCCC2)cc1	Wee1 stabilizer 11.2 | Wee1 stab conf inactive
Cc1ccc(SCC(=O)NC2CCCCCC2)cc1	none (no result: Thrombin inh, Wee1 stabilizer, FXIIa inh, KLK5 inh, FXIa inh)
CC(C)(C)CC(C)(C)NCC(O)COc1ccc2c(c1)CCC2 (stereo not drawn)	none (no result: Thrombin inh, FXIIa inh, KLK5 inh, FXIa inh)
CCOC(=O)C1=C(c2ccccc2)NC(=S)NC1c1cccc([N+](=O)[O-])c1 (stereo not drawn)	Wee1 stabilizer 12 | Wee1 stab conf inactive
Cc1ccc(C(=O)C2CCN(CC(=O)N3CCN(c4ccc(F)cc4)CC3)CC2)cc1	none
O=C(O)CNC(=O)CC1S/C(=N/N=C2/NC(=O)CS2)NC1=O (stereo not drawn)	Wee1 stabilizer 13 | Wee1 stab conf inactive
CCn1c(=S)[nH]c2scc(-c3cccs3)c2c1=O	none
COc1cc(NCCCC(C)N)c2ncccc2c1 (stereo not drawn)	Wee1 stabilizer 29 | Wee1 stab conf inactive
CCOC(=O)N1CCN(C(=O)c2ccc3c(c2)N(Cc2ccccc2)CCS3)CC1	none (no result: Thrombin inh, Wee1 stabilizer, FXIIa inh, KLK5 inh, FXIa inh)
Cc1cccc(-c2nc(CSc3nc4c(c(=O)[nH]3)CCC4)c(C)o2)c1	Wee1 stabilizer 11 | Wee1 stab conf inactive
CCC(C(=O)N1CCN(Cc2ccc3c(c2)OCO3)CC1)n1c(=O)[nH]c2ccccc2c1=O (stereo not drawn)	none (no result: Thrombin inh, Wee1 stabilizer, FXIIa inh, KLK5 inh, FXIa inh)
COc1cccc(CC(NC(C)=O)C(=O)NC2CCN(c3nc(C)cc(C)c3C#N)CC2)c1 (stereo not drawn)	none
O=C1CC(C(=O)Nc2ccccc2)N=C(N2CCOCC2)N1 (stereo not drawn)	Wee1 stabilizer 11.4 | Wee1 stab conf inactive
CCC(C)NC(=O)Cn1cnc2sc(C)c(S(=O)(=O)N3CCN(c4ncccn4)CC3)c2c1=O (stereo not drawn)	Wee1 stabilizer 16 | Wee1 stab conf inactive
CCSc1nnc(NC(=O)c2cc(C)nc3ccccc23)s1	Wee1 stabilizer 11 | Wee1 stab conf inactive
CCCCN1C(=O)NC(NC(=O)c2ccco2)(C(F)(F)F)C1=O (stereo not drawn)	Wee1 stabilizer 17 | Wee1 stab conf inactive
O=C(c1ccc(Br)o1)N1CCc2ccccc21	Wee1 stabilizer 13 | Wee1 stab conf inactive
CCC(C)c1ccc(NC(=S)NCc2ccccc2OC)cc1 (stereo not drawn)	Wee1 stabilizer 17 | Wee1 stab conf inactive
Cc1ccc(Oc2ccc(OCC(=O)NC(CC(C)C)C(=O)O)cc2)cc1 (stereo not drawn)	Wee1 stabilizer 14 | Wee1 stab conf inactive
Cc1cc2c(cc1C)C(c1ccccc1Br)CC(=O)N2 (stereo not drawn)	Wee1 stabilizer 15 | Wee1 stab conf inactive
C=CCOc1ccc(CNC(C)(C)CO)cc1OC	none
COC1CCCN(Cc2cn(C)nc2-c2ccc(Oc3ccccc3)cc2)C1 (stereo not drawn)	none (no result: KLK5 inh)
COc1cc(-c2nc3ccccn3c2/N=C/c2ccccc2)ccc1O	Wee1 stabilizer 68 | Wee1 stab conf inactive
O=C(N=C1SCC(=O)N1c1ccccc1)c1ccco1	none (no result: Platelet DG rel)
COc1ccc(NC(=O)COC(=O)Cc2ccccc2[N+](=O)[O-])cc1OC	Wee1 stabilizer 31 | Wee1 stab conf inactive
COc1cc(C)c(C)cc1S(=O)(=O)N1CCN(Cc2ccccc2)CC1	Wee1 stabilizer 14.4 | Wee1 stab conf inactive
O=C(N/N=C/c1cccnc1)c1cccc(Cl)c1	none (no result: Thrombin inh, Wee1 stabilizer, FXIIa inh, KLK5 inh, FXIa inh)
CCOc1ccc(NC(=O)c2ccc(S(=O)(=O)N(C)C)cc2)cc1	none (no result: Platelet DG rel)
O=C(c1ccc(Cl)cc1)C1CCCN(C(=O)c2csnn2)C1 (stereo not drawn)	Wee1 stabilizer 16.3 (no result: KLK5 inh) | Wee1 stab conf inactive
Cc1cc(F)ccc1S(=O)(=O)Nc1ccccc1C(=O)Nc1ncn[nH]1	none
c1ccc2nc(-c3ccc4c(c3)OCO4)ccc2c1	Wee1 stabilizer 10.3 | Wee1 stab conf inactive
O=C(/C=C/c1ccc(Br)cc1)c1ccc(NC2=NCCCS2)cc1	Wee1 stabilizer 12.2 | Wee1 stab conf inactive
O=C(N1CCOCC1)C(F)(F)C(F)(F)C(F)(F)C(F)(F)C(=O)N1CCOCC1	none
Cc1cc(C)c(S(=O)(=O)N2CCCOC2CNC(=O)C(=O)NCc2ccco2)c(C)c1 (stereo not drawn)	none
O=C(O)c1ccc(N2Cc3ccccc3C2)cc1O	none
O=C1c2ccccc2C(=O)C2OC12 (stereo not drawn)	none (no result: Thrombin inh, Wee1 stabilizer, FXIIa inh, KLK5 inh, FXIa inh)
COc1cc(/C=N/NC(=O)c2cc(-c3cccs3)nc3ccccc23)ccc1O	Wee1 stabilizer 12 | Wee1 stab conf inactive

High-throughput results deposited in PubChem BioAssay by several laboratories.
